Compound activity (PubChem BioAssay)
The full list was thinned out, with hits kept by preference.
UPR XBP1 act = activators of adaptive XBP1 UPR arm, primary screen, cell-based, CHO-XBP1 luciferase reporter, luminescence, uHTS | IRE1-XBP1 UPR activation; percent of tunicamycin response, DMSO as zero | activation, % at 20 µM | hit rate 0.33% among 330,000 | AID 463104, 2010;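 active = versus positive control, 20 µM dose yields 30% or more activation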;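 note: 100% = tunicamycin at 10 µg/mL and 0% = DMSO only wells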
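Signal: luciferase luminescence; Assay system: CHO-XBP1 luciferase reporter cells; Amount: one thousand reporter cells per well; Dosing: 20 µM single concentration, DMSO 1%; Benchmarks: high control tunicamycin 10 µg/mL final, low control DMSO vehicle only; Schedule: 6 h compound exposure at 37 °C, 5% CO2; Evaluation: percent activation relative to tunicamycin reference.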
UPR CHOP act = activators of apoptotic CHOP UPR arm, primary screen, cell-based, CHO-CHOP luciferase reporter, luminescence, uHTS. activation, % at 10 µM. UPR activation; percent of tunicamycin response over DMSO baseline. hit rate 0.34% among 330,000. AID 449763, 2010;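 active = at 10 µM dose, activation of 40% or more, normalized to positive control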;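 note: 100% = tunicamycin at 10 µg/mL and 0% = DMSO alone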
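measured by = luciferase luminescence | assay system = CHO-CHOP cells, stable luciferase reporter of PERK-eIF2a-CHOP signalling | amount = 500 reporter cells seeded per well | timing = 6 h compound exposure at 37 °C after overnight seeding | controls = positive tunicamycin 10 µg/mL, negative DMSO alone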
Jurkat NFkB inh = inhibitors of induced NF-kB luciferase reporter, primary screen, TCR NF-kB activation inhibitor project, cell-based, luminescence, uHTS; Jurkat, PMA/ionomycin-induced NF-kB luciferase reporter; inhibition, % at 4 µM; hit rate 0.53% among 330,000; AID 435003, 2010; in the data active = inhibition above about 50%
697 NFkB inh = inhibitors of PMA/ionomycin-induced NF-kB reporter, 697 cells, primary screen, B-cell NF-kB inhibitor project, cell-based, luminescence, uHTS; 697 B-cell NF-kB luciferase reporter, 16 h; inhibition, % at 4 µM; hit rate 0.33% among 330,000; in the data active = inhibition above about 35%
CHOP inhibitor = inhibitors of CHOP promoter induction, primary screen, cell-based, unfolded protein response, luciferase reporter; CHO-K1 CHOP-promoter luciferase, tunicamycin-induced, 15-18 h; inhibition, % at 10 µM; hit rate 3.8% among 220,000; AID 2732, 2010;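 active = compounds that reduced the stress-induced luciferase reporter signal by more than about 70% of percent inhibition, limit read from the data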;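 note: 0% = tunicamycin plus vehicle and 100% = wells without tunicamycin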
* hit, by the source's call; · = no result given.

SMILES | UPR XBP1 act | UPR CHOP act | Jurkat NFkB inh | 697 NFkB inh | CHOP inhibitor
N#CC(C#N)=C1C=CC=CN1/C(=C\c1ccco1)C(=O)c1ccc(Cl)cc1 | · | · | · | · | 111*
CC(C)N(C(=O)CSc1nnc(Cn2nnc3ccccc32)n1C)C(C)C | 5 | 1 | 8 | 9 | 3
O=C(O)c1ccc(Nc2nc3c(s2)CCCC3)cc1 | -7 | -9 | -20 | -207 | 91*
CC1CCN(CC(CS(=O)(=O)c2ccc([N+](=O)[O-])cc2)N2CCC(C)CC2)CC1 (stereo not given) | -5 | 34 | 18 | 11 | 71*
CC(C)(C)n1nnnc1C(c1ccc(C(F)(F)F)cc1)N(Cc1ccc(F)cc1)Cc1ccco1 (stereo not given) | 5 | 5 | 47 | 3 | 82*
Nc1nc(SCc2nc3scc(-c4cccs4)c3c(=O)[nH]2)n[nH]1 | -3 | -1 | -3 | 9 | 78*
CN1CCN(c2ccccc2NC(=O)c2ccc(-c3ccc(Cl)c(Cl)c3)o2)CC1 | 0 | 6 | 7 | -2 | ·
COC(=O)c1ccc(C(C(=O)NC2CCCCC2)N(Cc2ccc(F)cc2)C(=O)Cc2cccs2)cc1 (stereo not given) | -1 | 0 | 12 | 11 | 29
O=[N+]([O-])c1ccc(NCCCNS(=O)(=O)c2ccc(Cl)cc2)c(Cl)c1 | 0 | 1 | 9 | 14 | 82*
O=C1C(C2=NC(c3ccccn3)C3C(=O)N(c4ccccc4)C(=O)C23)=C(O)c2ccccc21 (stereo not given) | 0 | 0 | 10 | 8 | -13
CC1CC(C)CN(C(=O)c2ccc3c(c2)N(Cc2ccccc2)CCS3)C1 (stereo not given) | 0 | -1 | 7 | 11 | 73*
Brc1ccc(NCc2cccc3ccccc23)nc1 | 5 | -2 | -15 | -1 | 87*
CCOC(=O)c1c(-c2ccccc2)csc1NC(=O)C1CCCO1 (stereo not given) | 4 | 0 | -9 | -41 | 83*
NS(=O)(=O)c1ccc(CCNc2ncnc3sccc23)cc1 | -1 | -2 | 33 | 26 | ·
CCNc1nc2c(c(=O)[nH]c(=O)n2C)n1CC(C)C | 13 | -2 | -4 | 19 | -12
Cc1nc(SCC(=O)Nc2ccccc2C(F)(F)F)c(C#N)c(C)c1CC(=O)c1ccc(Br)cc1 | 33* | -1 | 2 | -9 | 88*
COc1ccc(/C=C/C(=O)Nc2ccc3nc4n(c(=O)c3c2)CCCC4)cc1 | 26 | 7 | 6 | -22 | -9
CN(C)c1ccc(/C=C2/SC(=O)N(CCN=C3NS(=O)(=O)c4ccccc43)C2=O)cc1 | 18 | 15 | -11 | -68 | 35
CCCn1cnc2c(c1=O)c1nc3ccccc3nc1n2CCc1ccccc1 | -2 | -1 | 10 | 19 | 73*
O=C(COc1cccc(OC(F)F)c1)Nc1ccc(SC(F)F)cc1 | 6 | -1 | -17 | 24 | 94*
COC(=O)c1cccc(Cn2cc([N+](=O)[O-])cn2)c1 | 0 | -2 | 2 | 7 | 13
c1ccc2c(c1)ncn2CCCCOc1ccc2c(c1)CCC2 | 2 | -1 | 9 | -45 | 70*
O=C(COC(=O)/C=C/c1ccccc1Cl)NCCc1ccc(Cl)cc1Cl | -2 | -1 | -7 | -9 | 44
Cc1ccc(NC(=O)Cn2c(-c3ccc(F)cc3)cnc2SCC(=O)Nc2c(C)cccc2C)cc1 | -3 | -1 | -10 | -15 | 81*
COc1ccccc1C(C)NC(=O)c1cc(=O)[nH]c2ccccc12 (stereo not given) | 0 | 0 | -4 | 8 | ·
SMILES | UPR XBP1 act | UPR CHOP act | Jurkat NFkB inh | 697 NFkB inh | CHOP inhibitor
Cc1cccc2cc(C#N)c(NCCNC(=O)NC3CCCCC3)nc12 | 0 | 1 | 13 | 26 | 72*
CCOC(=O)Cc1csc(NC(=O)CSc2nnc(-c3ccc(F)cc3)o2)n1 | -3 | -2 | 0 | 20 | 78*
Cc1cccc(NC(=O)c2cc(NC(=O)C3CCCCC3C(=O)O)ccc2N2CCCCC2)c1 (stereo not given) | 0 | 2 | 13 | 28 | 77*
CC(=O)N(/N=C/c1cccc(C)c1)c1nc(-c2ccc(Br)cc2)cs1 | 0 | -1 | 6 | -34 | 95*
O=C(OCc1ccc(Cl)cc1)c1cnccn1 | -1 | -2 | -15 | 6 | 82*
CC(C)(C)NC(=O)NC(=O)COC(=O)COc1ccc2c(c1)CCC2 | -2 | -1 | -15 | -11 | 85*
COc1ccc([N+](=O)[O-])cc1NC(=S)NC(NC(=O)C(c1ccccc1)c1ccccc1)C(Cl)(Cl)Cl (stereo not given) | 2 | 15 | 2 | -4 | 73*
COC(=O)c1ccc(OCC(O)CN(CC(C)C)CC(C)C)cc1 (stereo not given) | -3 | -2 | -3 | -15 | 87*
O=C(Nc1ccc(Cl)cc1)Nc1cccc2nsnc12 | 1 | 12 | -80 | -96 | 73*
C=CCNc1cc(C)oc(=O)c1C(=O)CCC | 0 | 1 | -16 | 3 | 25
COCCN(C(=O)CSc1nnc(-c2cccc(F)c2)n1N)c1c(N)n(CC(C)C)c(=O)[nH]c1=O | -4 | 1 | 1 | 18 | ·
COc1ccc(NS(=O)(=O)c2ccc(N3CCCC3=O)cc2)cn1 | -2 | -1 | 12 | -9 | 3
CCNc1nc(NC(C)C)nc(N(C#N)C(C)C(=O)N(CC)CC)n1 (stereo not given) | -1 | -2 | 6 | 6 | 0
CCCCCCCCCCS(=O)(=O)N/N=C/c1ccccc1OC | -1 | 2 | 8 | 24 | 82*
O=C(Cn1cc(C(F)(F)F)ccc1=O)NCc1ccc(F)cc1 | 6 | 5 | -15 | -18 | ·
CC(=O)c1cccc(NC(=O)CCc2nnc3ccc(N4CCOCC4)nn23)c1 | -2 | -2 | 14 | 6 | ·
COc1cc(C(=O)NNC(=O)c2ccc(F)cc2)ccc1OCC(=O)N1CCOCC1 | 2 | 0 | -9 | 2 | ·
CC(C)(C)c1ccc(OCC(=O)NCc2ccco2)c(Br)c1 | 5 | 2 | -11 | 8 | 81*
CC(=O)Nc1nc(-c2ccccc2)nc(-c2ccccc2OC(C)=O)n1 | 0 | 0 | 22 | 14 | 90*
Cc1noc(C)c1NC(=O)Nc1ccc2c(c1)C(=O)N([C@H](C)CO)C[C@H](C)[C@@H](CN(C)C(=O)Nc1c(C)noc1C)O2 | -3 | -1 | -1 | 2 | ·
O=C(NCCNC(=O)c1ccccc1)c1ccccc1 | -3 | 0 | -2 | -12 | 6
O=C1CCC(C(=O)N2CCN(c3ccccc3)CC2)CN1CC1CCCCC1 (stereo not given) | -3 | -2 | 14 | -17 | ·
Cc1cccc(CN(CC(=O)N/N=C/c2cccs2)S(=O)(=O)c2ccc(Cl)cc2)c1 | -4 | -2 | 14 | 13 | 78*
Cc1cccc(-c2nnc(NC(=O)c3ccc(Cl)cc3)o2)c1 | 3 | 1 | 2 | -10 | 79*
